From article PMC6474823 (Molecular cell, 2019)

How the values were obtained:
Src^3D WT = Src^3D WT (Homo sapiens, UniProt P12931); test: Inhibitor IC50 determination, fluorescent SFK peptide kinase assay; format: biochemical; conditions: 1 mM ATP
How it was run: (§1)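 Kinase concentrations were set in the linear range by prior titration: Src3D WT or V284C at 7.5 nM, Hck3D WT or V284C at 5 nM. Kinase was incubated 30 min with test compound (30 μM top, 3-fold serial dilutions, 10 points) and 1 mM ATP in HEPES pH 7.5 buffer with MgCl2, EGTA, BSA, vanadate and BME. Then 20 μM pyrene-labelled SFK peptide was added for 2 h. Fluorescence was read at ex 344/em 405 nm, in triplicate.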

Src^3D V284C = Src^3D V284C (Homo sapiens, UniProt P12931, V284C); test: as above; format: biochemical; conditions: 1 mM ATP
How it was run: as §1

Hck^3D WT = Hck^3D WT (Homo sapiens, UniProt P08631); test: as above; format: biochemical; conditions: 1 mM ATP
Hck^3D WT, sequence (P08631 81-526): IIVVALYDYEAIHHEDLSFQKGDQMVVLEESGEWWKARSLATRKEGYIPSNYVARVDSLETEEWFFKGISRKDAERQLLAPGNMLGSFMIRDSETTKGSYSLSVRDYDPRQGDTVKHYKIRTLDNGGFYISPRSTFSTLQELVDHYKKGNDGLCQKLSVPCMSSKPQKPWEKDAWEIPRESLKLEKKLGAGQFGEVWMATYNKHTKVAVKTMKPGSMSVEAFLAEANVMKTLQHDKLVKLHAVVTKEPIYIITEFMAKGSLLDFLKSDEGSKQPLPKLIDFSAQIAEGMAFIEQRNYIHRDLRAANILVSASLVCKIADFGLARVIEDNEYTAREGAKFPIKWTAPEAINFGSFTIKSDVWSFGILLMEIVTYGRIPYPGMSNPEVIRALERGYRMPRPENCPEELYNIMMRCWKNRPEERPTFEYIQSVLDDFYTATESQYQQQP
How it was run: as §1

[1] = test system: kinases in lysates of HEK293T cells expressing Hck^FLAG V284C; test: Kinobead kinome profiling of CystIMATIK probes; format: binding, human; conditions: 10 μM probe vs DMSO, ~220 kinases enriched
Src^FLAG V284C = Src^FLAG V284C (Homo sapiens, UniProt P12931, V284C); test: SH3 domain pulldown assay with inhibitor-treated cells; format: cell-based; conditions: HEK293 cells treated with 10 μM probe for 2 h; immobilized SH3 domain ligand
How it was run: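 HEK293T cells expressing SrcFLAG V284C were treated with 10 μM test compound for 2 h. They were then PBS-washed and lysed for 20 min on ice in modified RIPA (pH 7.8, 1% IGEPAL, protease/phosphatase inhibitors, 10 μM compound). Lysates were cleared at 17,000x g, 4 °C, then incubated with SNAP-immobilized SH3 ligand resin, rotating at room temperature for 1 h. Retained Src was quantified by anti-FLAG blotting, n=3.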

[2] = test system: Src^GFP V284C-expressing SYFs; test: Membrane blebbing microscopy; format: cell-based, murine; conditions: for membrane blebbing: 15 min treatment, 3 μM 2 or 10 μM 3 (1, 3 or 10 μM 3 for dose dependence)
How it was run: (§2)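 SYF cells were seeded on glass slides at 2×10^4 and transfected 24 h later with turbofectin (3:1 μL:μg DNA). At 24 h post-transfection, cells were exposed to test compound for 15 min; where indicated, 10 μM ROCK inhibitor was given for 2 h beforehand. Cells were PBS-washed, fixed in 4% paraformaldehyde for 15 min, and stained with NucBlue and Alexa647-wheat-germ agglutinin for 15 min. The fraction of cells showing blebs was scored.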

[3] = test system: SYFs expressing Src^GFP WT; test: Membrane blebbing microscopy; format: cell-based, murine; conditions: 10 μM 3, 15 min; Src^GFP WT resistant to probes
[4] = test system: Src^GFP G2A/V284C-expressing SYFs; test: Membrane blebbing microscopy; format: cell-based, murine; conditions: 10 μM 3, 15 min; non-myristoylatable Src
How it was run: as §2

[5] = test system: Fyn^myr V284C-expressing SYFs; test: Membrane blebbing microscopy; format: cell-based, murine; conditions: 10 μM 3, 15 min
How it was run: as §2

Src^FL K445C = Src^FL K445C (Homo sapiens, UniProt P12931, K445C); test: Isotope-coded maleimide labeling and mass spectrometry; conditions: 5 μM inhibitor
How it was run: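 Purified SrcFL K445C was diluted to 800 nM in HEPES pH 7.6 buffer with 5% glycerol and 0.02% DDM. It was incubated with 5 μM test compound at 25 °C for 30 min, then labelled with 1 mM heavy or light N-ethyl maleimide at 25 °C for 30 min. The reaction was quenched with 10 mM DTT. Heavy and light reactions were mixed, and protein was precipitated with deoxycholate/TCA on ice before mass spectrometry.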

Row | SMILES | inhibition of WT Src (IC50, Figure 4C) (Src^3D WT) | inhibition of Src V284C (IC50, Figure 4C) (Src^3D V284C) | inhibition of WT Hck (IC50, Figure 4C) (Hck^3D WT) | kinases depleted from Kinobead matrix (selectivity) [1] | SH3 domain accessibility (retained Src in SH3 pulldown) (Src^FLAG V284C) | membrane blebbing after pre-treatment with 2 prior to addition of 3 ([2]; 3 μM 2 for 15 min, then 10 μM 3 for 15 min) | membrane blebbing [2] | membrane blebbing [3] | membrane blebbing [4] | membrane blebbing [5] | maleimide labeling of control cysteine residue, 6 complex vs 5 complex (Src^FL K445C; control peptide) | K445C maleimide labeling, open (6) compared to closed (5) conformation (Src^FL K445C; αF peptide, ratio 6 complex vs 5 complex)
1 | COCCn1c(/C=C(/C#N)C(=O)NC(C)C)c(-c2ccc(Cl)cc2)c2c(N)ncnc21 [compound 1, (E)- & (Z)-3-(4-Amino-5-(4-chlorophenyl)-7-(2-methoxyethyl)-7H-pyrrolo[2,3-d]pyrimidin-6-yl)-2-cyano-N-isopropylacrylamide] | insensitive | potently inhibited | insensitive | Hck^FLAG V284C was the only kinase among the ~220 enriched that was depleted | – | – | – | – | – | – | – | –
2 | COCCn1c(/C=C(/C#N)C(=O)NC(C)C)c(-c2ccc(Oc3ccccc3)cc2)c2c(N)ncnc21 [compound 2, (E)- & (Z)-3-(4-Amino-7-(2-methoxyethyl)-5-(4-phenoxyphenyl)-7H-pyrrolo[2,3-d]pyrimidin-6-yl)-2-cyano-N-isopropylacrylamide] | minimal inhibition | potently inhibited | minimal inhibition | Hck^FLAG V284C was the only kinase among the ~220 enriched that was depleted | minimal pulldown | levels of blebbing comparable to cells treated with DMSO or 2 alone | minimally affected | – | – | – | – | –
3 | CNC(=O)C(C#N)=Cc1c(C#Cc2cc(NC(=O)c3cccc(C(F)(F)F)c3)ccc2C)c2cncnc2n1CCOC [compound 3, (E)- and (Z)-N-(3-((6-(2-cyano-3-(methylamino)-3-oxoprop-1-en-1-yl)-7-(2-methoxyethyl)-7H-pyrrolo[2,3-d]pyrimidin-5-yl)ethynyl)-4-methylphenyl)-3-(trifluoromethyl)benzamide] | minimal inhibition | potently inhibited | minimal inhibition | – | greatly increased | – | induction of blebbing | did not significantly increase membrane blebs | did not produce blebbing | marked increase in blebbing | – | –
4 | Cc1ccc(NC(=O)c2cccc(C(F)(F)F)c2)cc1C#Cc1nn(C2CCCC2)c2ncnc(N)c12 [compound 6, N-(3-((4-amino-1-cyclopentyl-1H-pyrazolo[3,4-d]pyrimidin-3-yl)ethynyl)-4-methylphenyl)-3-(trifluoromethyl)benzamide] | – | – | – | – | – | – | – | – | – | – | no change in labeling | ~ 5 fold
